Data on six substances can be found in PMC2826548 (Journal of structural biology, 2009).

Data set [1] has as its target Human K2Pg(C4G/E56D/L72Y), isolated kringle 2 domain of human plasminogen (human). As to the kind of experiment: SPR.
Data set [2] is described as follows: CD α-helix content of VEK-30 peptides in absence of K2Pg. Type of data set: physicochemical. The note with it: 222 nm, 30 μM peptide, 100 mM sodium phosphate, pH 7.4, room temperature. The essentials:
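Recombinant peptides (His6-GB1 fusion expressed in E. coli BL21(DE3), thrombin-cleaved, GS N-terminal remnant; variants by site-directed mutagenesis; integrity checked by MALDI-TOF). Spectra recorded 200–250 nm in a 1 mm quartz cell without K2Pg. Concentration set by A280. Helix fraction derived from mean residue ellipticity at 222 nm as f_α = (−[θ]222 − 2340)/30,300.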

Data set [3] deals with other isolated Pg kringle domains. The note with it: cited from earlier work.
Data set [4] has as its target T1, K2Pg (Homo sapiens, UniProt P00747, C188G/E240D/L256Y).
T1 sequence (P00747 184-262 C188G/E240D/L256Y): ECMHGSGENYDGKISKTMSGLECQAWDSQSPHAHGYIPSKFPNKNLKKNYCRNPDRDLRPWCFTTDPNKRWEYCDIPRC
As to the kind of experiment: SPR binding of VEK-30 variants to immobilized K2Pg. The essentials:
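Recombinant peptide analytes (GB1-fusion, thrombin-cleaved, GS N-terminal remnant) were run at 25 °C. K2Pg at 100 μg/ml in 0.1 M NaOAc pH 4.0 was amine-coupled (NHS/EDC, ethanolamine block). A K2Pg-free reference cell was subtracted. KD = kd/ka.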
(SPR reads the build-up and loss of mass on a sensor chip optically.)

A short description of data set [5]: Sedimentation equilibrium analytical ultracentrifugation. Type of data set: physicochemical. Conditions: sedimentation equilibrium (and NMR correlation time).
The target of data set [6] is T1, K2Pg. Conditions: variant kringle vs K2Pg parent; ref [5]; cited from earlier work.
For data set [7], the target named is Human K2Pg(C4G/E56D/L72Y), isolated kringle 2 domain of human plasminogen (human). As to the kind of experiment: AUC.
Data set [8] shares this target.

Where two headings read alike, the source gives them in different places.

What is called Kd is the constant that tells how readily two partners part at equilibrium. Low readings indicate tighter binding, high ones weaker binding. A word on the koff: it is the first-order rate constant of dissociation. As usually defined, the kon is the rate constant with which the complex forms.

As to VEK-30[D7A] (peptide), in data set [1], the Kd was found to be 0.446 µM, the koff worked out at 0.0561 s⁻¹ and the on-rate constant (kon) is 126000 M⁻¹ s⁻¹.
With VEK-30[D7A/E9A] (peptide), in data set [1], the Kd is 0.371 µM, the koff was 0.0967 s⁻¹ and the association rate constant (kon) amounted to 261000 M⁻¹ s⁻¹.
With “H-GSVEKLTADAELQRLKNERHEEAELERLKSEY-OH [VEK-30]”, the “Apo-helicity (% α-helix in absence of K2Pg)” value in data set [2] was 34%. In data set [3] (background statement in Introduction, no reference printed in that sentence), the “specificity of binding to Pg for the kringle 2 domain” value is “highly specific”. The “affinity for the other isolated Pg kringle domains” value in data set [3] (ref [5],[33]) is recorded as “no measurable affinity”. Moreover, on K2Pg [4] (pH 7.4, read-out: koff (dissociation rate constant)), the off-rate (koff) amounted to 0.0293 s⁻¹. For the same substance, the kon at K2Pg [4] (pH 7.4, read-out: kon (association rate constant)) turned out to be 454000 M⁻¹ s⁻¹. In data set [5], the “association state in solution” value is listed as “monomeric form”. The “affinity enhancement of K2Pg(C4G/E56D/L72Y) compared with K2Pg parent” value at K2Pg [6] is reported as “approximately 15 fold”.
In data set [1], VEK-30[D7N] (peptide) showed a Kd of 1.94 µM, an off-rate (koff) of 0.0704 s⁻¹ and a kon of 36200 M⁻¹ s⁻¹.
The substance “VEK-30, 30-amino acid residue internal peptide from the streptococcal M-like plasminogen binding protein PAM” came in with a stoichiometry N (VEK-30 per K2Pg) in data set [7] of 1. In data set [1], this substance returned a Kd of 0.065 µM, an off-rate constant (koff) of 0.0293 s⁻¹, an association rate constant (kon) of 454000 M⁻¹ s⁻¹ and a stoichiometry N (VEK-30 per K2Pg) of 1. Besides, the dissociation constant (Kd) in data set [8] stood at 0.04 µM.
With VEK-30[D7N/E9Q] (peptide), in data set [1], the Kd is 1.71 µM, the koff came to 0.086 s⁻¹ and the kon turned out to be 50400 M⁻¹ s⁻¹.
